Where a name gives a salt, the structure may show the parent alone. One block for each compound: values may come before it. Activity calls are given as the source filed them. No cut-off for these calls is given here.
Legend:
[1] = tested on: HT-1080; experiment: Cytotoxicity against human HT-1080 cells assessed as reduction in cell viability incubated for 72 hrs by MTT assay; format: functional, cell-based; conditions: HT-1080, 72 h
Procedure, shortened: (§1)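 Cancer lines (MDA-MB-231, HT-1080, PC-3) were grown in DMEM with 10% FBS and penicillin/streptomycin at 37 °C in 5% CO₂. About 5000 cells/well adhered overnight, then serial compound dilutions were added for 72 h, with matching DMSO dilutions (0.5–0.0008% v/v) as controls. MTT (1 mg/ml final, serum-free phenol-red-free DMEM) ran 4 h, was solubilised in 2-propanol, and OD read at 550 nm (ref 690). IC50 is the concentration halving OD versus untreated, mean of three independent experiments.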

[2] = tested on: PC-3; experiment: Cytotoxicity against human PC-3 cells assessed as reduction in cell viability incubated for 72 hrs by MTT assay; format: functional, cell-based; conditions: PC-3, 72 h; procedure, shortened: as §1
[3] = tested on: MDA-MB-231; experiment: Cytotoxicity against human MDA-MB-231 cells assessed as reduction in cell viability incubated for 72 hrs by MTT assay; format: functional, cell-based; conditions: MDA-MB-231, 72 h; procedure, shortened: as §1
[4] = tested on: AG1523; experiment: Cytotoxicity against human AG01523 cells assessed as reduction in cell viability incubated for 72 hrs by MTT assay; format: cell-based; conditions: AG1523, 72 h
[5] = target: RAC-alpha serine/threonine-protein kinase (Homo sapiens) (UniProt P31749); experiment: Inhibition of AKT phosphorylation at Ser473 residue in human HT-1080 cells at 20 uM after 15 mins by Western blotting analysis
[6] = tested on: HT-1080; experiment: Induction of cell cycle arrest in human HT1080 cells assessed as accumulation at S phase at 2 uM incubated for 24 hrs by RNase/PI staining based flow cytometric analysis (reference value: 19.59 %); format: functional
[7] = tested on: HT-1080; experiment: Inhibition of ERK phosphorylation in human HT-1080 cells at 20 uM after 15 mins by Western blotting analysis
[8] = tested on: HT-1080; experiment: Induction of apoptosis in human HT-1080 cells assessed as increase in PARP cleavage at 2 uM after 24 hrs by Western blotting analysis
[9] = tested on: HT-1080; experiment: Induction of cell cycle arrest in human HT1080 cells assessed as accumulation at G2/M phase at 2 uM incubated for 24 hrs by RNase/PI staining based flow cytometric analysis (reference value: 47.55 %); format: functional
[10] = tested on: HT-1080; experiment: Induction of cell cycle arrest in human HT1080 cells assessed as accumulation at G0/G1 phase at 2 uM incubated for 24 hrs by RNase/PI staining based flow cytometric analysis (reference value: 32.86 %); format: functional
[11] = tested on: HT-1080; experiment: Induction of cell cycle arrest in human HT1080 cells assessed as accumulation at sub-diploid phase at 2 uM incubated for 24 hrs by RNase/PI staining based flow cytometric analysis (reference value: 5.36 %); format: functional
[12] = target: MAP kinase p38 (Homo sapiens) (UniProt O15264+Q15759+Q16539+P53778); experiment: Induction of p38 MAPK phosphorylation in human HT-1080 cells at 20 uM after 15 mins by Western blotting analysis

RAC-alpha serine/threonine-protein kinase (Homo sapiens), sequence (P31749 whole entry): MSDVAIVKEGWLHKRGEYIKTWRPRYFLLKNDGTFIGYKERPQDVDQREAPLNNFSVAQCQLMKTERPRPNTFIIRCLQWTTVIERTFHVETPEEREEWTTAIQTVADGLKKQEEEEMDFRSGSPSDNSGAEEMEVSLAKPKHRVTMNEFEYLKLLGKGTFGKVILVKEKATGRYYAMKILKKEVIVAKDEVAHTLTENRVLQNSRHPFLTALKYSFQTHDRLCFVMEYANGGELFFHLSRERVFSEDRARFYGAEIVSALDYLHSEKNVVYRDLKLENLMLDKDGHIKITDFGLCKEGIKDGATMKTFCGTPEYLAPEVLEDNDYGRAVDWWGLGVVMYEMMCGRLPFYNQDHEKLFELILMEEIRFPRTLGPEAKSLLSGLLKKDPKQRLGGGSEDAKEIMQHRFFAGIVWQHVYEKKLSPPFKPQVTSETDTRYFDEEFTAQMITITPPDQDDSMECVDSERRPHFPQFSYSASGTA

- inhibition ([5]; time 15.0 min): inactive
SMILES: COc1ccc(Cn2nc(-c3ccccc3)c3cc(C(=N)Nc4ccccc4)nc(NC4CCCCC4)c32)cc1
- IC50 [1]: 3.4 µM
- IC50 [2]: 1.1 µM
- IC50 [3]: 3.4 µM
- IC50 [4]: 26.8 µM

- inhibition ([5]; time 15.0 mins): 100%
SMILES: COc1ccc(Cn2nc(-c3ccccc3)c3cc(C(=N)Nc4ccc(N5CCN(C)CC5)cc4)nc(N4CCOCC4)c32)cc1
- IC50 [1]: 0.7 µM
- Activity [6]: 34.21%
- inhibition [7]: Active
- IC50 [2]: 4.58 µM
- IC50 [3]: 1.13 µM
- Activity [8]: Active
- IC50 [4]: 2.19 µM
- Activity [9]: 31.48%
- Percentage of cells in G0/G1 phase [10]: 34.31%
- Percent of cells in sub-diploid (sub-G1) phase [11]: 21.09%

- Activity [12]: Active
SMILES: N=C(Nc1ccccc1)c1cc2c(-c3ccccc3)n[nH]c2c(NC2CCCCC2)n1
- IC50 [1]: 0.85 µM
- Activity [6]: 16.48%
- IC50 [2]: 1.73 µM
- IC50 [3]: 1.71 µM
- Activity [8]: Active
- IC50 [4]: 4.19 µM
- Activity [9]: 43.29%
- Percentage of cells in G0/G1 phase [10]: 40.23%
- Percent of cells in sub-diploid (sub-G1) phase [11]: 8.27%

SMILES: CN1CCN(c2ccc(NC(=N)c3cc4c(-c5ccccc5)nn(C)c4cn3)cc2)CC1
- IC50 [1]: 1.4 µM
- IC50 [2]: 5.9 µM
- IC50 [3]: 4.9 µM
- IC50 [4]: 10.4 µM

- Activity [12]: Active
- inhibition ([5]; time 15.0 mins): 100%
SMILES: CN1CCN(c2ccc(NC(=N)c3cc4c(-c5ccccc5)n[nH]c4c(NC4CCCCC4)n3)cc2)CC1
- IC50 [1]: 0.65 µM
- Activity [6]: 14.37%
- inhibition [7]: Active
- IC50 [2]: 4.63 µM
- IC50 [3]: 1.5 µM
- Activity [8]: Active
- IC50 [4]: 12.3 µM
- Activity [9]: 41.85%
- Percentage of cells in G0/G1 phase [10]: 43.78%
- Percent of cells in sub-diploid (sub-G1) phase [11]: 13.49%

SMILES: COc1ccc(Cn2cc3cc(C(=N)Nc4ccccc4)ncc3n2)cc1
- IC50 [1]: 1.13 µM
- Activity [6]: 7.35%
- inhibition [7]: inactive
- IC50 [2]: 2.04 µM
- IC50 [3]: 1.52 µM
- Activity [8]: Active
- IC50 [4]: 32.4 µM
- Activity [9]: 36.07%
- Percentage of cells in G0/G1 phase [10]: 56.57%
- Percent of cells in sub-diploid (sub-G1) phase [11]: 24.06%

- inhibition ([5]; time 15.0 mins): 100%
SMILES: COc1ccc(Cn2nc(-c3ccccc3)c3cc(C(=N)Nc4ccc(N5CCN(C)CC5)cc4)ncc32)cc1
- IC50 [1]: 1.09 µM
- Activity [6]: 17.27%
- inhibition [7]: Active
- IC50 [2]: 3.99 µM
- IC50 [3]: 1.76 µM
- Activity [8]: Active
- IC50 [4]: 10.2 µM
- Activity [9]: 35.98%
- Percentage of cells in G0/G1 phase [10]: 46.75%
- Percent of cells in sub-diploid (sub-G1) phase [11]: 17.77%

- Activity [12]: Active
- inhibition ([5]; time 15.0 mins): Active
SMILES: COc1ccc(Cn2nc(-c3ccccc3)c3cc(C(=N)Nc4ccc(N5CCN(C)CC5)cc4)nc(Nc4cc(OC)c(OC)c(OC)c4)c32)cc1
- IC50 [1]: 1.2 µM
- Activity [6]: 64.04%
- inhibition [7]: Active
- IC50 [2]: 1.24 µM
- IC50 [3]: 0.89 µM
- Activity [8]: Active
- IC50 [4]: 1.81 µM
- Activity [9]: 9.29%
- Percentage of cells in G0/G1 phase [10]: 26.67%
- Percent of cells in sub-diploid (sub-G1) phase [11]: 27.79%

SMILES: COc1cccc2c1C(=O)c1c(O)c3c(c(O)c1C2=O)C[C@@](O)(C(=O)CO)C[C@@H]3O[C@H]1C[C@H](N)[C@H](O)[C@H](C)O1 [DOXORUBICIN HYDROCHLORIDE]
- IC50 [1]: 0.008 µM
- IC50 [2]: 0.38 µM
- IC50 [3]: 0.19 µM
- IC50 [4]: 0.4 µM

SMILES: COc1ccc(Cn2nc(-c3ccccc3)c3cc(C(=N)Nc4ccc(N5CCN(C)CC5)cc4)nc(NC4CCCCC4)c32)cc1
- IC50 [1]: 0.64 µM
- Activity [6]: 12.9%
- inhibition [7]: Active
- IC50 [2]: 3.54 µM
- IC50 [3]: 1.29 µM
- Activity [8]: Active
- IC50 [4]: 3.33 µM
- Activity [9]: 48.57%
- Percentage of cells in G0/G1 phase [10]: 38.53%
- Percent of cells in sub-diploid (sub-G1) phase [11]: 14.34%

SMILES: COc1ccc(Cn2nc(-c3ccccc3)c3cc(C(=N)Nc4ccccc4)ncc32)cc1
- IC50 [1]: 4.7 µM
- IC50 [2]: 6.3 µM
- IC50 [3]: 5.4 µM

SMILES: N=C(Nc1cccc(C(F)(F)F)c1)c1cc2cn[nH]c2cn1
- IC50 [1]: 36.5 µM
- IC50 [2]: > 50 µM
- IC50 [3]: > 50 µM

SMILES: N=C(Nc1cccc(C(F)(F)F)c1)c1cc2c(-c3ccccc3)n[nH]c2c(N2CCOCC2)n1
- IC50 [1]: 6.8 µM
- IC50 [2]: 17.3 µM
- IC50 [3]: 13.3 µM

SMILES: N=C(Nc1ccccc1)c1cc2c(-c3ccccc3)n[nH]c2c(N2CCOCC2)n1
- IC50 [1]: 4.8 µM
- IC50 [2]: 6.8 µM
- IC50 [3]: 6.8 µM

SMILES: N=C(Nc1cccc(C(F)(F)F)c1)c1cc2c(-c3ccccc3)n[nH]c2c(NC2CCCCC2)n1
- IC50 [1]: 21.2 µM
- IC50 [2]: 25 µM
- IC50 [3]: 24.6 µM

From ChEMBL document CHEMBL4819061, “New bioactive 5-arylcarboximidamidopyrazolo[3,4-c]pyridines: Synthesis, cytotoxic activity, mechanistic investigation and structure-activity relationships” (Eur J Med Chem, 2021)
